Laboratory results reported in ChEMBL document CHEMBL1157197, “Design, synthesis and trypanocidal activity of lead compounds based on inhibitors of parasite glycolysis” (Bioorg Med Chem, 2008).

Columns and labels:
[1] = molecular target: T1, ATP-dependent 6-phosphofructokinase (Trypanosoma brucei, UniProt O15648); assay: Inhibition of Trypanosoma brucei phosphofructokinase
T1 sequence (O15648 whole entry): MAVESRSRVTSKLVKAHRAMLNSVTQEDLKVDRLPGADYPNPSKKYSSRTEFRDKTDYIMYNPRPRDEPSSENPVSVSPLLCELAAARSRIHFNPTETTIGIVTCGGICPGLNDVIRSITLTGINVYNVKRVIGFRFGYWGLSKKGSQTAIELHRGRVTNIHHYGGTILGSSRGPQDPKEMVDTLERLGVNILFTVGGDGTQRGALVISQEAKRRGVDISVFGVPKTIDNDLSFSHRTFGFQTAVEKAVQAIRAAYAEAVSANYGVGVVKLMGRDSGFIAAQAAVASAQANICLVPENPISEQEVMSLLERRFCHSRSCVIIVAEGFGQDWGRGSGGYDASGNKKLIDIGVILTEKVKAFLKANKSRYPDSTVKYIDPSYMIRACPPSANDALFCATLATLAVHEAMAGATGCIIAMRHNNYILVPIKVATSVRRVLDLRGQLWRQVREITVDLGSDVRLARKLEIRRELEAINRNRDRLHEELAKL

[2] = molecular target: T2, ATP-dependent 6-phosphofructokinase (Trypanosoma brucei) (UniProt O15648); assay: Inhibition of Trypanosoma brucei phosphofructokinase assessed as enzyme residual activity at 1 mM
T2 sequence (whole entry): T1 sequence (O15648 whole entry)

Trypanosoma brucei = assay: Antiparasitic activity against Trypanosoma brucei strain 427; type: functional; conditions: read-out: ED50 (the source's name)
Outline: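 Cultured bloodstream-form Trypanosoma brucei brucei strain 427 exposed to compounds in vitro; ED50 reported.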

[3] = molecular target: T3, Pyruvate kinase (Leishmania mexicana) (UniProt Q27686); assay: Inhibition of Leishmania mexicana pyruvate kinase assessed as enzyme residual activity at 5 mM
T3 sequence (whole entry): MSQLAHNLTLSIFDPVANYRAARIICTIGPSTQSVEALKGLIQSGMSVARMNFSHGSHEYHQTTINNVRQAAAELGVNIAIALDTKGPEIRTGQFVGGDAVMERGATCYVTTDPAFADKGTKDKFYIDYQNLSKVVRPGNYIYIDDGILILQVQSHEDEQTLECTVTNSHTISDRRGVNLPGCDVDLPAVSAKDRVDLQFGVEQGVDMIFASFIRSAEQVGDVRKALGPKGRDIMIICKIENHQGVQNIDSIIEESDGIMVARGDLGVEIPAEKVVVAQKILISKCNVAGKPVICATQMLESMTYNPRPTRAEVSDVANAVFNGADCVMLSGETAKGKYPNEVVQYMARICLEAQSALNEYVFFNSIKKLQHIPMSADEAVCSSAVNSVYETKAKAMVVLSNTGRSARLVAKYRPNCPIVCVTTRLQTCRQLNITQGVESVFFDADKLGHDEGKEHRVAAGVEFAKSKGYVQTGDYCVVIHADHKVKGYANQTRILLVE

[4] = molecular target: T2, ATP-dependent 6-phosphofructokinase (Trypanosoma brucei); assay: Inhibition of Trypanosoma brucei phosphofructokinase assessed as enzyme residual activity at 5 mM

| IC50 [1] | Activity [2] | EC50 (Trypanosoma brucei) | Activity [3] | Activity [4] | Structure (SMILES) |
| --- | --- | --- | --- | --- | --- |
| 50 µM | 2% | 110 µM |  |  | C=CCNC(=O)[C@H]1O[C@H](CNCc2ccc(Cl)c(Cl)c2)[C@@H](O)[C@@H]1O |
| 80 µM | 4.7% | 35 µM | 88.2% |  | O=C(NC1CCCCCC1)[C@H]1O[C@H](CNCc2ccc(Cl)c(Cl)c2)[C@@H](O)[C@@H]1O |
| 410 µM |  | 130 µM | 43% | 5% | OC[C@H]1O[C@H](CNCc2ccc(Cl)c(Cl)c2)[C@@H](O)[C@@H]1O |
| 23 µM | 0.9% | 30 µM |  |  | O=C(NCc1ccc(Cl)c(Cl)c1)[C@H]1O[C@H](CNCc2ccc(Cl)c(Cl)c2)[C@@H](O)[C@@H]1O |
